Test results: ChEMBL document CHEMBL4689842, “EUbOPEN Chemogenomics Library wave 1” (2021)

Tested on: HEK-293T
Experiment: Multiplex assay against HEK293T;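 for Population Tubulin-Different-Phenotype (%): share of the cells with healthy nuclei that show this phenotype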
Format: toxicity, cell-based
Settings: human
Procedure, shortened: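 On a CQ1 microscope at 37°C and 5% CO2, live cells were imaged after compound addition. They had been stained at seeding with Hoechst33342, BioTracker Green Microtubule Cytoskeleton Dye, MitoTracker Red and Annexin V Alexa Fluor 680. CellPathfinder machine-learning gating assigned cells to Hoechst high-intensity objects or normal cells, normal cells to healthy, pyknosed or fragmented nuclei, and pyknosed cells to mitotic or apoptotic. Tubulin, mitochondrial-mass and membrane-permeability phenotypes are per cents of healthy-nucleus cells.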

[1] = 12 h, 1 µM, compound concentration 1 uM, replicate 1
[2] = 12 h, 1 µM, compound concentration 1 uM, replicate 2
[3] = 12 h, 10 µM, compound concentration 10 uM, replicate 1
[4] = 12 h, 10 µM, compound concentration 10 uM, replicate 2
[5] = 24 h, 1 µM, compound concentration 1 uM, replicate 1
[6] = 24 h, 1 µM, compound concentration 1 uM, replicate 2
[7] = 24 h, 10 µM, compound concentration 10 uM, replicate 1
[8] = 24 h, 10 µM, compound concentration 10 uM, replicate 2
[9] = 48 h, 1 µM, compound concentration 1 uM, replicate 1
[10] = 48 h, 1 µM, compound concentration 1 uM, replicate 2
[11] = 48 h, 10 µM, compound concentration 10 uM, replicate 1
[12] = 48 h, 10 µM, compound concentration 10 uM, replicate 2

## CN1CCN(CCOc2cc(OC3CCOCC3)c3c(Nc4c(Cl)ccc5c4OCO5)ncnc3c2)CC1 [SARACATINIB]
[1]
  Population Apoptotic (%): 51%
  Population Fragmented Nuclei (%): 11%
  Population Healthy Nuclei (%): 29%
  Population Hoechst High Intensity Objects (%): 15%
  Population Membrane Permeable-Phenotype (%): 2%
  Population Mitochondria Different-Phenotype (%): 89%
  Population Mitotic Cells (%): 48%
  Population Normal (%): 84%
  Population Pyknosed Nuclei (%): 58%
  Population Tubulin-Different-Phenotype (%): 82%
  Total Cell Count: 345
[2]
  Population Apoptotic (%): 22%
  Population Fragmented Nuclei (%): 4%
  Population Healthy Nuclei (%): 31%
  Population Hoechst High Intensity Objects (%): 8%
  Population Membrane Permeable-Phenotype (%): 3%
  Population Mitochondria Different-Phenotype (%): 71%
  Population Mitotic Cells (%): 77%
  Population Normal (%): 91%
  Population Pyknosed Nuclei (%): 63%
  Population Tubulin-Different-Phenotype (%): 58%
[3]
  Population Apoptotic (%): 72%
  Population Fragmented Nuclei (%): 15%
  Population Healthy Nuclei (%): 21%
  Population Hoechst High Intensity Objects (%): 17%
  Population Membrane Permeable-Phenotype (%): 15%
  Population Mitochondria Different-Phenotype (%): 94%
  Population Mitotic Cells (%): 27%
  Population Normal (%): 82%
  Population Pyknosed Nuclei (%): 63%
  Population Tubulin-Different-Phenotype (%): 89%
  Total Cell Count: 223
[4]
  Population Apoptotic (%): 82%
  Population Fragmented Nuclei (%): 6%
  Population Healthy Nuclei (%): 22%
  Population Hoechst High Intensity Objects (%): 7%
  Population Membrane Permeable-Phenotype (%): 2%
  Population Mitochondria Different-Phenotype (%): 100%
  Population Mitotic Cells (%): 17%
  Population Normal (%): 92%
  Population Pyknosed Nuclei (%): 71%
  Population Tubulin-Different-Phenotype (%): 100%
  Total Cell Count: 190
[5]
  Population Apoptotic (%): 54%
  Population Fragmented Nuclei (%): 11%
  Population Healthy Nuclei (%): 36%
  Population Hoechst High Intensity Objects (%): 13%
  Population Membrane Permeable-Phenotype (%): 3%
  Population Mitochondria Different-Phenotype (%): 87%
  Population Mitotic Cells (%): 45%
  Population Normal (%): 86%
  Population Pyknosed Nuclei (%): 52%
  Population Tubulin-Different-Phenotype (%): 65%
  Total Cell Count: 382
[6]
  Population Apoptotic (%): 28%
  Population Fragmented Nuclei (%): 4%
  Population Healthy Nuclei (%): 39%
  Population Hoechst High Intensity Objects (%): 5%
  Population Membrane Permeable-Phenotype (%): 1%
  Population Mitochondria Different-Phenotype (%): 58%
  Population Mitotic Cells (%): 71%
  Population Normal (%): 94%
  Population Pyknosed Nuclei (%): 55%
  Population Tubulin-Different-Phenotype (%): 66%
  Total Cell Count: 217
[7]
  Population Apoptotic (%): 80%
  Population Fragmented Nuclei (%): 12%
  Population Healthy Nuclei (%): 15%
  Population Hoechst High Intensity Objects (%): 23%
  Population Membrane Permeable-Phenotype (%): 0%
  Population Mitochondria Different-Phenotype (%): 100%
  Population Mitotic Cells (%): 19%
  Population Normal (%): 76%
  Population Pyknosed Nuclei (%): 71%
  Population Tubulin-Different-Phenotype (%): 90%
  Total Cell Count: 248
[8]
  Population Apoptotic (%): 88%
  Population Fragmented Nuclei (%): 5%
  Population Healthy Nuclei (%): 25%
  Population Hoechst High Intensity Objects (%): 5%
  Population Membrane Permeable-Phenotype (%): 6%
  Population Mitochondria Different-Phenotype (%): 95%
  Population Mitotic Cells (%): 11%
  Population Normal (%): 94%
  Population Pyknosed Nuclei (%): 69%
  Population Tubulin-Different-Phenotype (%): 85%
  Total Cell Count: 208
[9]
  Population Apoptotic (%): 51%
  Population Fragmented Nuclei (%): 16%
  Population Healthy Nuclei (%): 47%
  Population Hoechst High Intensity Objects (%): 18%
  Population Membrane Permeable-Phenotype (%): 2%
  Population Mitochondria Different-Phenotype (%): 50%
  Population Mitotic Cells (%): 48%
  Population Normal (%): 81%
  Population Pyknosed Nuclei (%): 36%
  Population Tubulin-Different-Phenotype (%): 49%
  Total Cell Count: 448
[10]
  Population Apoptotic (%): 26%
  Population Fragmented Nuclei (%): 4%
  Population Healthy Nuclei (%): 70%
  Population Hoechst High Intensity Objects (%): 5%
  Population Membrane Permeable-Phenotype (%): 1%
  Population Mitochondria Different-Phenotype (%): 32%
  Population Mitotic Cells (%): 73%
  Population Normal (%): 94%
  Population Pyknosed Nuclei (%): 25%
  Population Tubulin-Different-Phenotype (%): 55%
  Total Cell Count: 315
[11]
  Population Apoptotic (%): 73%
  Population Fragmented Nuclei (%): 23%
  Population Healthy Nuclei (%): 30%
  Population Hoechst High Intensity Objects (%): 26%
  Population Membrane Permeable-Phenotype (%): 3%
  Population Mitochondria Different-Phenotype (%): 96%
  Population Mitotic Cells (%): 26%
  Population Normal (%): 73%
  Population Pyknosed Nuclei (%): 45%
  Population Tubulin-Different-Phenotype (%): 78%
  Total Cell Count: 230
[12]
  Population Apoptotic (%): 84%
  Population Fragmented Nuclei (%): 6%
  Population Healthy Nuclei (%): 41%
  Population Hoechst High Intensity Objects (%): 11%
  Population Membrane Permeable-Phenotype (%): 0%
  Population Mitochondria Different-Phenotype (%): 98%
  Population Mitotic Cells (%): 15%
  Population Normal (%): 88%
  Population Pyknosed Nuclei (%): 52%
  Population Tubulin-Different-Phenotype (%): 71%
  Total Cell Count: 204
